“Also recorded” adds a separate entry of the source. Like-named read-outs stand apart in the source and are kept apart here.

Data set [1] deals with TrxR. The note with it: 50 μM 4-HNE for 6 hr, HeLa cells; cited from earlier work.
For data set [2], the system named is NF-κB. The note with it: cited from earlier work.
For data set [3] the following is noted: cited from earlier work.
For data set [4], the system named is human endothelial HMEC-1 cells. The note with it: 12.5 μM acrolein; cited from earlier work.
Data set [5] relates to GSH. The note with it: human endothelial cells, pretreatment; cited from earlier work.
Another data set deals with Trx1. The note with it: cited from earlier work.
The subject of a further data set is Trx2. The note with it: cited from earlier work.
Data set [6] concerns human endothelial HMEC-1 cells. The experiment in a line: Protection of human endothelial cells from acrolein toxicity / cell death. The class given is cell-based.
For data set [7] the following is noted: depending on the cell type; cited from earlier work.
The next data set deals with glutathione peroxidase. Particulars: 25 μM acrolein, 30 min, human umbilical vein endothelial cells; cited from earlier work.
In data set [8] the test system is NF-κB. Particulars: A549 cells; cited from earlier work.
For another data set, the system named is Human endothelial cells. Particulars: 30 min; cited from earlier work.
For data set [9], the system named is TrxR. The note with it: 25 μM acrolein for 30 min, human umbilical vein endothelial cells; cited from earlier work.
The subject of another data set is Purified TrxR. The note with it: 1 μM acrolein; cited from earlier work.
The next data set has as its system p38. The data set can be described thus: p38 phosphorylation western blot in HMEC-1 cells. The class given is cell-based, human. The essentials: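 HMEC-1 cells treated with acrolein, with anisomycin (200 ng/ml) as a known activator and untreated cells as controls. Western blots probed with anti-phospho-p38 (Thr180/Tyr182) and anti-p38α for total p38α. 3–5 independent treatments per condition, compared against untreated control.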

Data set [10] relates to NF-κB. The note with it: bovine endothelial cells; cited from earlier work.
The next data set deals with ASK1 bound to Trx1 (Homo sapiens, UniProt P10599). The data set can be described thus: Immunoprecipitation of ASK1 bound to Trx1 in HMEC-1 cells. The class given is cell-based. The note with it: acrolein 30 min.
ASK1 bound to Trx1, sequence (P10599 2-105 limits assumed): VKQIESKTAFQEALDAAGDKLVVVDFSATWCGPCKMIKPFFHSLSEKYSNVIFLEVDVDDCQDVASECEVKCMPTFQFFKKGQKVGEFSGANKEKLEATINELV
The next data set concerns superoxide dismutase. The note with it: 25 μM acrolein, 30 min, human umbilical vein endothelial cells; cited from earlier work.
In a further data set the test system is Trx. The note with it: cited from earlier work.
Data set [11] concerns TrxR. The note with it: A549 cells, cited from earlier work.
For another data set, the system named is Prx1. The note with it: acrolein-treated human bronchial cells; cited from earlier work.
For data set [12], the system named is TrxR. The experiment in a line: TrxR specific activity in normal human bronchial epithelial cells. The class given is cell-based. The note with it: BEAS-2B cells, 2.5 μM acrolein, 30 min. The essentials: (§1)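 BEAS-2B normal human bronchial epithelial cells exposed to acrolein for 30 min, with vehicle-alone cultures as controls. Specific activity of TrxR, glutathione reductase (GSSG-R) and GAPDH determined by enzymatic assay. Significance (P < 0.01) judged against vehicle-treated cells.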

The next data set concerns glutathione reductase. The note with it: 25 μM acrolein, 30 min, human umbilical vein endothelial cells; cited from earlier work.
For data set [13], the system named is GSH. The experiment in a line: GSH levels in human endothelial cells. The class given is cell-based. Particulars: HMEC-1 cells, acrolein 30 min, recovery 1 or 2 h.
In data set [14] the target is glyceraldehyde-3-phosphate dehydrogenase (GAPDH) (Homo sapiens, UniProt P04406). The data set can be described thus: GAPDH specific activity in BEAS-2B cells. In kind it is cell-based. Particulars: 30 min acrolein. The essentials:
as §1

The next data set deals with Prx3. The note with it: acrolein-treated human bronchial cells; cited from earlier work.
The test system of the next data set is AP-1. Particulars: A549 cells, reporter construct; cited from earlier work.
For data set [15], the target named is glutathione reductase (GSSG-R) (Homo sapiens, UniProt P00390). The data set can be described thus: Glutathione reductase specific activity in BEAS-2B cells. The class given is cell-based. The note with it: bronchial cells (BEAS-2B), 30 min. The method in brief:
as §1

For another data set, the system named is JNK. The experiment in a line: JNK phosphorylation western blot in HMEC-1 cells. In kind it is cell-based, human. The method in brief:
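HMEC-1 endothelial cells given acrolein; anisomycin at 200 ng/ml served as positive activator, and untreated cells as reference. Immunoblots probed for phospho-JNK (Thr183/Tyr185) and with anti-pan-JNK for total JNK. n = 3–5 independent treatments for each condition.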

Data set [16] has as its system TrxR. The note with it: BEAS-2B cells, cited from earlier work.
In another data set the test system is catalase. Particulars: 25 μM acrolein, 30 min, human umbilical vein endothelial cells; cited from earlier work.
[17] abbreviates: human endothelial cells, limited experiments.
[18] abbreviates: 5 μM acrolein, human endothelial and bronchial epithelial cells.

glutathione reductase (GSSG-R), sequence (P00390 44-522): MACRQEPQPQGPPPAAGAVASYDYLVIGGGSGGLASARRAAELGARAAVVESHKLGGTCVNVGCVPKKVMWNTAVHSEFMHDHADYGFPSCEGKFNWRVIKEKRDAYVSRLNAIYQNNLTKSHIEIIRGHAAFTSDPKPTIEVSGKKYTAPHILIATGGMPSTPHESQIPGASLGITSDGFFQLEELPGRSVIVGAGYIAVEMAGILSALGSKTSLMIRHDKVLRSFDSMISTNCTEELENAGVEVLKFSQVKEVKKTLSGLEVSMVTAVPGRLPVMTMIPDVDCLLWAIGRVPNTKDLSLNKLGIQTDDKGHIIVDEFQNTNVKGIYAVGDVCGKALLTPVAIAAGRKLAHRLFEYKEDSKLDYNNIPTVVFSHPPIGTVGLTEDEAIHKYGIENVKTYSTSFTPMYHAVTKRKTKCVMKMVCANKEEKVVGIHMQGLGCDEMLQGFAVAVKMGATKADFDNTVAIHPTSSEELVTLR
glyceraldehyde-3-phosphate dehydrogenase (GAPDH), sequence (P04406 whole entry): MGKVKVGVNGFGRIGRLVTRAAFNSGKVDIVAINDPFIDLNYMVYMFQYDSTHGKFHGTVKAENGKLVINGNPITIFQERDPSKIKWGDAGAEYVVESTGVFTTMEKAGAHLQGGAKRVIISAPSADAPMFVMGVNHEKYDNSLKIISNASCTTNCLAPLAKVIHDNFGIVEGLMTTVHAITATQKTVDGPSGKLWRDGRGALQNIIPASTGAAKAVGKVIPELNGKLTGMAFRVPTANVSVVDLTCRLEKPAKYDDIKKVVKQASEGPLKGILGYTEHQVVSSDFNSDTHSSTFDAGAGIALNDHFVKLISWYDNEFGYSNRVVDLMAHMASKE

As for `CCCCCC(O)/C=C/C=O` (stereo not drawn) [4-HNE, 4-hydroxynonenal], in the data set on TrxR [1], the “inhibition of TrxR activity” value was “ca. 60%”.
As for `O=C/C=C/c1ccccc1` [Cinnamaldehyde], the “effect on NF-κB activity” value in the data set with NF-κB [2] was “blocks NF-κB activity”.
For the molecule `N[C@@H](CCC(=O)N[C@@H](CS)C(=O)NCC(=O)O)C(=O)O` [GSH, reduced glutathione], the pKa of thiol in [3] is listed as 8.8.
For `CCOC(=O)CNC(=O)[C@H](CS)NC(=O)CC[C@H](N)C(=O)O` [GSH-monoethyl ester], the “protection of cells from acrolein” value in [4] is “only a minor protection”. Further, the “increase in GSH levels” value in the data set with GSH [5] was 64%.
As for `CC(=O)N[C@@H](CS)C(=O)O` [NAC, N-acetylcysteine, reference compound], the “protection of Trx1 redox state from acrolein” value in the data set with Trx1 (human endothelial cells, 2 hr pretreatment) is on record as “partially protects”. Moreover, in the data set on GSH [5], the “increase in GSH levels” value is 31%. Besides, the “protection of Trx2 from acrolein” value in the data set on Trx2 (setting [17]) is reported as “did not protect”.
As to `C[S+]([O-])c1ccc(-c2nc(-c3ccncc3)c(-c3ccc(F)cc3)[nH]2)cc1` (stereo not drawn) [SB203580], in data set [6] (HMEC-1 cells, SB203580 10 μM 2 hr pretreatment, 5 and 12.5 μM acrolein 30 min, 14 hr in fresh medium), the “protection from acrolein toxicity (Fig. 7)” value is recorded as “decreases acrolein toxicity; also recorded: protects”.
As to `Oc1c2ccccc2c2c3c(cccc13)N=N2` [SP600125], the “effect on cell death by itself” value in data set [6] (human endothelial HMEC-1 cells, inhibitor alone) is given as “increases cell death”.
As for `C=CC=O` [acrolein, Prop-2-enal], the “toxicity relative to formaldehyde” value in [7] was 10-200 times. Also, the “effect on reduced form of Trx1 (redox blot)” value in the data set with Trx1 (setting [18]) was “eliminate the reduced forms”. The “recovery of Trx1 redox state after acrolein removal” value in the data set with Trx1 (human endothelial cells, 4-hr acrolein-free period) was “modest recovery”. Also, the “effect on glutathione peroxidase” value with glutathione peroxidase is “not inhibited; also recorded: unaffected”. The “effect on NF-κB binding and activity” value in the data set with NF-κB [8] was “blocks both the binding and activity of NF-κB”. The cytotoxic concentration in the data set on Human endothelial cells was at least 5 µM. Moreover, the “inhibition of TrxR activity” value with TrxR [9] is 88%; in the data set on TrxR [11] (50-75 μM acrolein for 30 min), “ca. 65%”. The “irreversible inhibition of purified TrxR” value in the data set with Purified TrxR was 80%. In addition, the “phosphorylation of p38 (Fig. 5)” value in the data set on p38 is recorded as “causes phosphorylation of p38”. The “effect on NF-κB DNA binding” value in the data set on NF-κB [10] is listed as “blocks NF-κB DNA binding”. Besides, the “ASK1 bound to Trx1 (IP, Fig. 4)” value on ASK1 bound to Trx1 is given as “causes dissociation of ASK1 from Trx1”. For the same molecule, in the data set on superoxide dismutase, the “effect on superoxide dismutase” value is listed as “not inhibited; also recorded: unaffected”. In the data set with Trx (A549 cancer cells), the “concentration for maximal inhibition of Trx activity” value is at least 15 µM. For the same molecule, the “recovery of Trx activity after acrolein removal” value in the data set on Trx (A549 cells, 4 hr after acrolein removed) was “partial recovery”. In the data set on TrxR [11] (2-4 hr after acrolein removal), the “TrxR activity recovered after acrolein removal” value is on record as 70-100%. The “oxidation of Prx1 to dimers” value in the data set on Prx1 is on record as “near complete oxidation”. Besides, the “effect on TrxR activity (Fig. 2)” value in the data set with TrxR [12] is reported as “markedly inhibits”. In addition, the “effect on glutathione reductase” value in the data set with glutathione reductase is “not inhibited; also recorded: unaffected”. Besides, the “recovery of GSH levels once acrolein is removed (Fig. 3)” value in the data set with GSH [13] is on record as “recover quickly”. Besides, the “effect on cellular activity of glyceraldehyde phosphate dehydrogenase (Fig. 2)” value in data set [14] is recorded as “not significantly affected”. The “oxidation of Prx3 to dimers” value with Prx3 is “near complete oxidation”. Also, in the data set with AP-1, the “effect on AP-1 DNA binding and activity” value is “decreases AP-1 binding to DNA and AP-1 activity”. For the same molecule, the “inhibition of glutathione reductase activity (Fig. 2)” value in [15] (12.5 μM acrolein) is “ca. 40%”. For the same molecule, in [15] (2.5 or 5 μM acrolein), the “effect on glutathione reductase activity (Fig. 2)” value was “not inhibited”. Further, in the data set with JNK, the “phosphorylation of JNK (Fig. 6)” value was “causes phosphorylation of JNK”. Also, the “effect on TrxR activity at 1 μM” value in the data set on TrxR [16] (1 μM acrolein) is reported as “significant inhibition”. Further, the “recovery of TrxR activity after acrolein removal” value in the data set with TrxR [16] (4 hr after acrolein removal) was “does not recover”. In addition, the “acrolein concentration that strongly inhibits TrxR activity” value in the data set with TrxR [16] was at least 2.5 µM. Also, the “effect on reduced form of Trx2 (redox blot)” value with Trx2 (setting [18]) is “eliminate the reduced forms”. Besides, the “redox recovery of Trx2 after acrolein removal” value in the data set on Trx2 (setting [17]) is reported as “not observed”. Moreover, the effect on catalase result in the data set with catalase was “not inhibited”.
